Calls of active or inactive are those of the source. No cut-off for these calls is given here.
Experiments:
Homo sapiens [1] = species on record: Homo sapiens; assay: Activation of LPS-induced NF-kappaB activity in human THP1-Blue-NF-kappaB cells assessed as increase in SEAP reporter activity at 5 uM incubated for 20 hrs by quanti-blue SEAP assay relative to control
Summary of the method: (§1)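 THP1-Blue NF-κB cells, 10^5/well, in RPMI with 10% FBS, pen/strep and Normocin. Compound (5 μM single point or graded concentrations, 0.05% DMSO) is added together with LPS; methods give final LPS 10 μg/mL, table footnote gives 10 ng/mL. Supernatant SEAP is read after 20 h by QuantiBlue colorimetry at 630 nm.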

Homo sapiens [2] = species on record: Homo sapiens; assay: Activation of IFNalpha signalling in human ISRE-bla-THP1 cells assessed as increase in type-1 IFN-alpha induced ISRE activity at 5 uM preincubated for 16 hrs followed by CCF4-AM substrate addition and measured after 3 hrs by FRET based assay relative to control; assay type: cell-based
Summary of the method: (§2)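 ISRE-bla THP-1 cells, 5×10^4/well, in RPMI with 10% dialyzed FBS, 0.1 mM non-essential amino acids, 1 mM pyruvate and pen/strep. Cells are co-treated with IFN-α (final 100 U/mL) and compound: 5 μM single point or graded concentrations, 0.05% DMSO. After 16 h, CCF4-AM is added for 3 h at RT in the dark.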

[3] = Stability of the compound in DMSO; assay type: physicochemical
[4] = Prodrug conversion in RPMI assay medium supplemented with 10% dialyzed FBS, 100 U/ml penicillin and 100 ug/ml streptomycin assessed as N-(4-chloro-2,5-dimethoxyphenyl)-4-ethoxybenzene-sulfonamide release; assay type: ADME; settings: cattle
THP-1 = assay: Cytotoxicity against human THP1 cells assessed as reduction in cell viability at 5 uM incubated for 18 hrs by MTT assay relative to control; settings: thp-1, 18 h
[5] = Activation of LPS-induced NF-kappaB activity in human THP1-Blue-NF-kappaB cells assessed as increase in SEAP reporter activity incubated for 20 hrs by quanti-blue SEAP assay; summary of the method: as §1
[6] = Activation of IFNalpha signalling in human ISRE-bla THP1 cells assessed as increase in type-1 IFN-alpha induced ISRE activity preincubated for 16 hrs followed by CCF4-AM substrate addition and measured after 3 hrs by FRET based assay; assay type: cell-based; settings: THP-1; summary of the method: as §2
Mus musculus = species on record: Mus musculus; assay: Co-adjuvanticity in ovalbumin immunized C57BL/6 mouse assessed as increase in OVA-specific IgG titers in blood at 100 nmol co-immunized with adjuvant MPLA and ovalbumin antigen on day 0 and 21 and measured on day 21 by ELISA; assay type: functional, organism-based
Summary of the method: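 C57BL/6 mice, 7–9 weeks old, n=8/group, immunized on days 0 and 21 with ovalbumin (20 μg/animal), MPLA (10 μg/animal) and compound (100 nmol/animal). Bled on day 21; OVA-specific IgG titers measured by ELISA.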

[7] = Systemic toxicity in ovalbumin immunized C57BL/6 mouse assessed as behavioural changes at 50 nmol co-immunized with adjuvant MPLA and ovalbumin antigen on day 0 and 21; settings: in vivo
Summary of the method: (§3)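 C57BL/6 mice, 7–9 weeks old, n=8/group, immunized intramuscularly (gastrocnemius) on days 0 and 21 with ovalbumin (20 μg/animal), MPLA (10 ng/animal) and compound (50 nmol/animal). Systemic toxicity monitored as behaviour change and weight loss.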

[8] = Systemic toxicity in ovalbumin immunized C57BL/6 mouse assessed as body weight loss at 50 nmol co-immunized with adjuvant MPLA and ovalbumin antigen on day 0 and 21; settings: in vivo; summary of the method: as §3

SMILES	Activity (Homo sapiens [1]) [%]	Activity (Homo sapiens [2]) [%]	Stability [3]	Drug metabolism [4]	Activity (THP-1) [%]	EC50 [5] [µM]	EC50 [6] [µM]	Activity (Mus musculus)	Activity [7]	Activity [8]
CCOc1ccc(S(=O)(=O)N(C(C)=O)c2cc(OC)c(Cl)cc2OC)cc1	184	244	Stable	Metabolite_Detected	72					
CCOc1ccc(S(=O)(=O)Nc2cc(OC)c(Cl)cc2OC)cc1	200	200			73.5	0.6	0.66	Active	Non-Toxic	Non-Toxic
CCOc1ccc(S(=O)(=O)N(C)c2cc(OC)c(Cl)cc2OC)cc1	235	215			74.5	0.69	0.84	Active	Non-Toxic	Non-Toxic
